Data: ChEMBL document CHEMBL1130175, “Sulfated galactocerebrosides as potential antiinflammatory agents” (J Med Chem, 1997)

target: T1, P-selectin (Homo sapiens, UniProt P16109); test: In vitro inhibitory concentration against Selectin P in a cell-free binding assay
T1 sequence (P16109 whole entry): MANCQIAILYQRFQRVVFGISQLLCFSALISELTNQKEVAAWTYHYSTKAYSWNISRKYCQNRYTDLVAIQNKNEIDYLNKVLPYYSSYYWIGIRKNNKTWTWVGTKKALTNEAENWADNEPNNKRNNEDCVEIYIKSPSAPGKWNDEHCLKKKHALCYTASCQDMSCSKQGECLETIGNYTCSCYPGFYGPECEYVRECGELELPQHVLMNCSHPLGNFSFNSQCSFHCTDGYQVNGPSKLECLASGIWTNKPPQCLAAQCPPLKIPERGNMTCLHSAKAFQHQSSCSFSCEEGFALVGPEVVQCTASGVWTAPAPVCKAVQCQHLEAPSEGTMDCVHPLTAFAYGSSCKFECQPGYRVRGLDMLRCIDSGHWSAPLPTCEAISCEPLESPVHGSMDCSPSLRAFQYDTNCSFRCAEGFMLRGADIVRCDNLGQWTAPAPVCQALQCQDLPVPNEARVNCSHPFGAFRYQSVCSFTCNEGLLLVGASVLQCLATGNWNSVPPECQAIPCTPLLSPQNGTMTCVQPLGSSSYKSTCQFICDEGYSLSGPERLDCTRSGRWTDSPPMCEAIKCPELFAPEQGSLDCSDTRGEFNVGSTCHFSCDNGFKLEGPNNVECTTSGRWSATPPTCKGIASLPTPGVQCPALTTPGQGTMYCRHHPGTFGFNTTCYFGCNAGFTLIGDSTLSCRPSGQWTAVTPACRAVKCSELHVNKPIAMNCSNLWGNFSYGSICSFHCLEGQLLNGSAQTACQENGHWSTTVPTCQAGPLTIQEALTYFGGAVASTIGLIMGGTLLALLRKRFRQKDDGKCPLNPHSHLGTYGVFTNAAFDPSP
How it was run: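 Soluble P-selectin receptor globulin (lectin, EGF and two complement repeat domains fused to an Ig tail), premixed with HRP-conjugated goat anti-human IgG. The complex was incubated on sulfatide-coated ELISA plates with or without test compound, 0.5% DMSO final. Read-out was TMB colour at 450 nm. Eight 2-fold dilutions were tested, mean of duplicates, and IC50 was interpolated from the linear part of the log dose-response curve.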

Row | Structure (SMILES) | IC50
1 | CCCCCCCCCCCCC/C=C/[C@@H](O)[C@H](CO[C@@H]1O[C@@H](CO)[C@@H](O)[C@H](O)[C@@H]1OS(=O)(=O)O)NC(=O)CCCCCCCCCCCCCCC | 2500 nM
2 | CCCCCCCCCCCCC/C=C\C(O)C(CO)NC(=O)O[C@@H]1O[C@H](CO)[C@H](O)[C@H](O)[C@H]1O (some centres not stated) [GALACTOCEREBROSIDE] | > 50000 nM
3 | CCCCCCCCCCCCC/C=C/[C@@H](O)[C@H](CO[C@@H]1O[C@@H](COS(=O)(=O)O)[C@@H](O)[C@H](O)[C@@H]1O)NC(=O)CCCCCCCCCCCCCCC | 12000 nM
4 | CCCCCCCCCCCCC/C=C/[C@@H](O)[C@H](CO[C@@H]1O[C@@H](COS(=O)(=O)O)[C@@H](O)[C@H](OS(=O)(=O)O)[C@@H]1O)NC(=O)CCCCCCCCCCCCCCC | 2400 nM
5 | CCCCCCCCCCCCC/C=C/[C@@H](O)[C@H](CO[C@@H]1O[C@@H](CO)[C@@H](OS(=O)(=O)O)[C@H](O)[C@@H]1O)NC(=O)CCCCCCCCCCCCCCC | 12500 nM

Molecules with a lower IC50, results first:

Row | IC50 | Structure (SMILES)
6 | 1200 nM | CCCCCCCCCCCCC/C=C/[C@@H](O)[C@H](CO[C@@H]1O[C@@H](COS(=O)(=O)O)[C@@H](O)[C@H](O)[C@@H]1OS(=O)(=O)O)NC(=O)CCCCCCCCCCCCCCC
7 | 100 nM | CCCCCCCCCCCCC/C=C/[C@@H](OC(=O)c1ccccc1)[C@H](CO[C@@H]1O[C@@H](CO)[C@@H](O)[C@H](OS(=O)(=O)O)[C@@H]1OS(=O)(=O)O)NC(=O)CCCCCCCCCCCCCCC
8 | 100 nM | CCCCCCCCCCCCC/C=C/[C@@H](O)[C@H](CO[C@@H]1O[C@@H](CO)[C@@H](O)[C@H](OS(=O)(=O)O)[C@@H]1OS(=O)(=O)O)NC(=O)CCCCCCCCCCCCCCC
9 | 1700 nM | CCCCCCCCCCCCC/C=C/[C@@H](O)[C@H](CO[C@@H]1O[C@@H](COS(=O)(=O)O)[C@@H](OS(=O)(=O)O)[C@H](O)[C@@H]1O)NC(=O)CCCCCCCCCCCCCCC
10 | 600 nM | CCCCCCCCCCCCC/C=C/[C@@H](O)[C@H](CO[C@@H]1O[C@@H](CO)[C@@H](O)[C@H](OS(=O)(=O)O)[C@@H]1O)NC(=O)CCCCCCCCCCCCCCC
11 | 900 nM | CCCCCCCCCCCCC/C=C/[C@@H](OC(=O)c1ccccc1)[C@H](CO[C@@H]1O[C@@H](COS(=O)(=O)O)[C@@H](O)[C@H](O)[C@@H]1OS(=O)(=O)O)NC(=O)CCCCCCCCCCCCCCC
12 | 1300 nM | CCCCCCCCCCCCC/C=C/[C@@H](OC(=O)c1ccccc1)[C@H](CO[C@@H]1O[C@@H](COS(=O)(=O)O)[C@@H](OC(C)=O)[C@H](OS(=O)(=O)O)[C@@H]1OC(=O)c1ccccc1)NC(=O)CCCCCCCCCCCCCCC
